Among the data in ChEMBL document CHEMBL1138193, “Synthesis and biological activity of 7-phenyl-6,9-dihydro-3H-pyrrolo[3,2-f]quinolin-9-ones: a new class of antimitotic agents devoid of aromatase activity” (J Med Chem, 2006) are IC50 and Activity values, retold here.

Series [1] has as its system OVCAR-3. The series can be described thus: Cytotoxicity against human Ovcar3 cells by MTT assay. It is filed as functional, cell-based. A digest of the protocol:
(§1)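 MTT colorimetric proliferation assay on human and murine tumour cell lines. Compounds tested over 50 to 0.1 µM; IC50 calculated from the concentration response.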

In series [2] the test system is ARO. The series can be described thus: Cytotoxicity against human Aro cells by MTT assay. The class given is functional, cell-based. A digest of the protocol:
as §1
On the technique in general: Tetrazolium dyes change colour on reduction, which living cells bring about.

In series [3] the test system is NCI-H295R. The series can be described thus: Cytotoxicity against human H295R cells by MTT assay. It is filed as functional, cell-based. In a few lines: as §1
The test system of series [4] is A549. The series can be described thus: Cytotoxicity against human A549 cells by MTT assay. It is filed as functional, cell-based.
Series [5] deals with BNL. In words: Cytotoxicity against mouse BNL cells by MTT assay. It is filed as functional, cell-based. In a few lines:
as §1

Series [6] concerns OVCAR-3. The series can be described thus: Cell cycle arrest at G2/M phase in Ovcar3 cells at 5-10 uM. It is filed as functional, Homo sapiens.
Series [7] relates to HeLa. The series can be described thus: Cytotoxicity against human HeLa cells by MTT assay. The class given is functional, cell-based. A digest of the protocol:
as §1

Series [8] deals with 4T1. The series can be described thus: Cytotoxicity against mouse 4T1 cells by MTT assay. It is filed as functional, cell-based. In a few lines:
as §1

The test system of series [9] is HepG2. The series can be described thus: Cell cycle arrest at G2/M phase in HepG2 cells at 5-10 uM. It is filed as functional, Homo sapiens.
For series [10], the system named is HT-29. In words: Cytotoxicity against human HT29 cells by MTT assay. It is filed as functional, cell-based. A digest of the protocol: as §1
In series [11] the test system is PT-45. In words: Cytotoxicity against human PT45 cells by MTT assay. It is filed as functional, cell-based. A digest of the protocol: as §1
The test system of series [12] is HepG2. In words: Cytotoxicity against human HepG2 cells by MTT assay. The class given is functional, cell-based. A digest of the protocol: as §1
In series [13] the test system is MCF7. The series can be described thus: Cytotoxicity against human MCF7 cells by MTT assay. It is filed as functional, cell-based. In a few lines:
as §1

The target in series [14] is T1, Aromatase (Homo sapiens, UniProt P11511).
T1 sequence (P11511 whole entry): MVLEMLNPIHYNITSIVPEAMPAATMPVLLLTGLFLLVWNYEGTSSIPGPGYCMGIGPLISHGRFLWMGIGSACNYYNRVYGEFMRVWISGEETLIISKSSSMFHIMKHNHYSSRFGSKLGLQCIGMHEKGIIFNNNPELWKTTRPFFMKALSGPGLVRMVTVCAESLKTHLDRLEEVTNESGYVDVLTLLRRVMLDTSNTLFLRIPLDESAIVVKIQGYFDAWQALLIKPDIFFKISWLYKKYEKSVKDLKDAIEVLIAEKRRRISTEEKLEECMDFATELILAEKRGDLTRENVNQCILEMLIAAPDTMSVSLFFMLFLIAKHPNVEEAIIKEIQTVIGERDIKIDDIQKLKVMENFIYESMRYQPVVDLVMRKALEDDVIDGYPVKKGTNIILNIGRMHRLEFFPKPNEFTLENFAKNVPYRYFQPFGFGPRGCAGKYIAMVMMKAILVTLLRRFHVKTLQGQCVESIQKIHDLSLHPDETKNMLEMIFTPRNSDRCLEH
The series can be described thus: Inhibition of aromatase activity in H295R cells at 15 uM. The class given is cell-based. In a few lines:
(§2)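 H295R cells cultured 24 h in DMEM-F12 with or without forskolin (25 µM). Compound (5, 10 or 15 µM) added 1 h before [1β-³H]androstenedione substrate (0.5 µM), then 2 h further exposure. Modified tritiated water release read-out as pmol ³H₂O/h/mg protein. Letrozole reference. Mean ± SEM of three experiments in triplicate.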

For series [15], the target named is T1, Aromatase. The series can be described thus: Inhibition of aromatase activity in H295R cells at 10 uM. It is filed as cell-based. In a few lines: as §2
The target in series [16] is T1, Aromatase. In words: Inhibition of aromatase activity in H295R cells at 5 uM. It is filed as cell-based. A digest of the protocol:
as §2

The target of series [17] is Tubulin (Homo sapiens) (UniProt P68371+Q9H4B7+P0DPH7+P68366+Q13509+Q71U36+P04350+Q3ZCM7+P07437+P68363+Q9BQE3+Q6PEY2+Q13885+Q9BVA1+Q9BUF5). In words: Microtubule disassembly in Ovcar3 cells at 5 uM. The class given is functional, cell-based. Conditions: OVCAR-3. In a few lines:
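Ovcar-3 cells exposed 18 h to 5 µM (drug-free and vincristine 5 µM controls), fixed, stained with anti-β-tubulin antibody, and microtubule distribution examined by fluorescence microscopy.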

Molecules are shown by their SMILES. Activity calls are given as the source filed them. No cut-off for these calls is given here.

What is called IC50 is the concentration at which inhibition is half-maximal. Read a high IC50 as weaker potency in that assay.

`Oc1cc(-c2cccs2)nc2ccc3[nH]ccc3c12`: the 50% inhibitory concentration (IC50) in series [1] is 25 µM; in series [2], 7 µM; in series [3], 5 µM; in series [4], 15 µM; in series [5], 8 µM; in series [7], 6 µM. Besides, the concentration for half-maximal inhibition (IC50) was 20 µM in [8]; 30 µM in [10]; 8 µM in series [11]; 10 µM in [12]; 7 µM in series [13]. Moreover, the figures for the Activity in [6] and in series [9] were 17.5% and 15.6%, respectively.
On to `Oc1cc(-c2cccc(Br)c2)nc2ccc3[nH]ccc3c12`, for which the IC50 came to 10 µM in [1]; 5 µM in [2]; 5 µM in [3]; 6 µM in series [4]; 4 µM in series [5]; 5 µM in [7]. Moreover, the IC50 in series [8] amounted to 20 µM; in [10], 9 µM; in [11] it was 6 µM; in [12] it was 6 µM; in series [13], 5 µM. The Activity in series [6] is listed as 42.9%; in series [9], 40.3%; in series [14], “Not Active”; in series [15] it was “Not Active”; in [16] it was “Not Active”.
As to `Cc1cccc(-c2cc(O)c3c(ccc4[nH]ccc43)n2)c1`, the half-maximal inhibitory concentration (IC50) in series [1] worked out at 20 µM; in series [2] it was 7 µM; in series [3] it was 8 µM; in series [4], 6 µM; in series [5], 6 µM; in series [7] it was 6 µM. Besides, the 50% inhibitory concentration (IC50) came to 25 µM in series [8]; 8 µM in [10]; 7 µM in series [11]; 10 µM in [12]; 7 µM in series [13]. Besides, the Activity in series [6] is 19.5%; in [9] it was 16%.
Turning to `N#Cc1cccc(-c2cc(O)c3c(ccc4[nH]ccc43)n2)c1`, the concentration for half-maximal inhibition (IC50) is > 50 µM in series [1]; 3 µM in [2]; > 50 µM in series [3]; > 50 µM in [4]; 40 µM in [5]; 8 µM in [7]. The IC50 is > 50 µM in [8]; > 50 µM in series [10]; 40 µM in series [11]; 40 µM in series [12]; > 50 µM in series [13]. For the same compound, the Activity in series [6] is 15%; in series [9], 17.3%.
Consider `Oc1ccnc2ccc3[nH]ccc3c12`, for which the IC50 in series [1], in series [2], in series [3], in [4], in series [5] and in [7] was > 50 µM in each case. Moreover, the half-maximal inhibitory concentration (IC50) in series [8], in series [10], in [11], in [12] and in [13] was > 50 µM throughout.
With `CC[C@]1(O)C[C@H]2CN(CCc3c([nH]c4ccccc34)[C@@](C(=O)OC)(c3cc4c(cc3OC)N(C=O)[C@H]3[C@@](O)(C(=O)OC)[C@H](OC(C)=O)[C@]5(CC)C=CCN6CC[C@]43[C@@H]65)C2)C1` [VINCRISTINE], the half-inhibitory concentration (IC50) in [2] amounted to 0.0001 µM; in series [3] it was 0.09 µM; in [5] it was 0.08 µM; in [8], 0.02 µM. For the same compound, the result in series [17] was Active.
As for `N#Cc1ccc(-c2cc(O)c3c(ccc4[nH]ccc43)n2)cc1`, the IC50 in series [1] stood at 50 µM; in [2], 40 µM; in series [3] it was 30 µM; in series [4], 15 µM; in series [5], 15 µM; in [7], 15 µM. Also, the IC50 in [8] was 25 µM; in series [10] it was > 50 µM; in series [11] it was 20 µM; in series [12], 10 µM; in series [13] it was 50 µM. Besides, the Activity in [6] came out at 14.9%; in series [9], 21.5%.
Take `CC(=O)O[C@H]1C(=O)[C@@]2(C)[C@H]([C@H](OC(=O)c3ccccc3)[C@]3(O)C[C@H](OC(=O)[C@H](O)[C@@H](NC(=O)c4ccccc4)c4ccccc4)C(C)=C1C3(C)C)[C@]1(OC(C)=O)CO[C@@H]1C[C@@H]2O` [PACLITAXEL]: the IC50 in series [3] amounted to 0.08 µM; in [5] it was 0.2 µM; in series [8], 0.2 µM.
In the case of `Cc1cc(O)c2c(ccc3[nH]ccc32)n1`, the IC50 in [1], in series [2], in [3], in [4], in [5] and in series [7] was > 50 µM each time. Further, the IC50 in series [8], in [10], in [11], in series [12] and in series [13] was > 50 µM throughout.
As to `COc1cccc(-c2cc(O)c3c(ccc4[nH]ccc43)n2)c1`, the IC50 in series [1] amounted to 7 µM; in series [2], 1 µM; in [3], 0.7 µM; in [4], 2 µM; in series [5], 4 µM; in series [7], 0.7 µM. For the same compound, the IC50 in [8] came out at 4 µM; in series [10] it was 6 µM; in series [11] it was 0.7 µM; in series [12], 6 µM; in series [13], 2 µM. Further, the Activity in [6] is given as 65.3%; in series [9] it was 49.3%; in series [14], “Not Active”; in series [15], “Not Active”; in [16] it was “Not Active”.
`COC(=O)c1cc2c([nH]1)c(OC)cc1nc(-c3ccccc3)cc(O)c12`: the half-maximal inhibitory concentration (IC50) in [1], in series [2], in [3], in series [4], in series [5] and in series [7] was > 50 µM throughout. For the same compound, the IC50 in [8], in series [10], in series [11], in series [12] and in series [13] was > 50 µM each time. For the same compound, the Activity is 14.4% in [6] and 15.4% in series [9].
For `CCN(CC)CCn1ccc2c3c(O)cc(-c4ccccc4)nc3ccc21`, the half-maximal inhibitory concentration (IC50) in [1] was found to be 18 µM; in series [2], 20 µM; in [3] it was 6 µM; in [4], 12 µM; in series [5], 5 µM; in series [7], 5 µM. For the same compound, the IC50 amounted to 9 µM in series [8]; 6 µM in series [10]; 5 µM in series [11]; 7 µM in [12]; 8 µM in series [13]. Moreover, the Activity in [6] is 16.6%; in series [9], 15.1%.
Take `Nc1cccc(-c2cc(O)c3c(ccc4[nH]ccc43)n2)c1`: the IC50 in series [1] was 50 µM; in series [2] it was 30 µM; in [3], 50 µM; in series [4], 30 µM; in series [5] it was > 50 µM; in [7], 7 µM. For the same compound, the half-inhibitory concentration (IC50) is 50 µM in series [8]; > 50 µM in series [10]; 8 µM in series [11]; 30 µM in [12]; 15 µM in series [13]. The Activity in [6] stood at 14%; in series [9], 17.1%.
Take `O=[N+]([O-])c1cccc(-c2cc(O)c3c(ccc4[nH]ccc43)n2)c1`: the IC50 is > 50 µM in series [1]; 39 µM in [2]; 40 µM in series [3]; 32 µM in series [4]; > 50 µM in series [5]; 25 µM in series [7]. The IC50 in series [8] is > 50 µM; in series [10], > 50 µM; in series [11] it was 45 µM; in series [12] it was 30 µM; in [13], > 50 µM. Also, the Activity is reported as 10% in series [6] and 15.8% in series [9].
